The record followed here is the array DNA melting data of Ke et al. (doi:10.1101/2024.01.08.574731).

Data set [1] can be described thus: folding enthalpy; higher = less favourable; fluorescence melt of hairpins on a sequencing array, two-state fit. Conditions: sodium 0.088 M. The gist of the method:
(§1)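 Folding enthalpy and melting temperature come from bootstrapped two-state fits to Cy3 fluorescence of library hairpins carrying annealed Cy3 and quencher oligos on a sequenced MiSeq flow cell. Imaging was done in 50 mM Na-HEPES pH 8.0, 25 mM NaCl, stepping by 2.5 °C up to 60 °C, and signals were normalised to pre-quench Cy3 and to control constructs. Results of four replicates were combined by inverse variance, and fitted temperatures were raised by 9.35 °C to match UV melts.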

Data set [2] can be described thus: melting temperature; fluorescence melt of hairpins on a sequencing array, two-state fit, raised by 9.35 °C to match UV melts. The note with it: sodium 0.088 M. The gist of the method:
as §1

For the sequence GAACGCGAAAGCGTATTC ((((((....)))..))), the folding enthalpy in data set [1] was -7.69 kcal/mol. Besides, in data set [2], the Tm came out at 35.8 °C.

For GAACGCGAAAGCGTCTTC ((((((....)))..))), the folding enthalpy in data set [1] was -21.6 kcal/mol. In data set [2], the Tm worked out at 62.6 °C.

With GAACGCGAAAGCGTTTC ((((((....))).))), in data set [1], the folding enthalpy was -10.7 kcal/mol. For the same sequence, the Tm in data set [2] is 57.7 °C.

Take GAACGGCCGAAAGGCTTC (((..(((....)))))): the folding enthalpy in data set [1] is -7.62 kcal/mol. Also, in data set [2], the Tm was 21.1 °C.

As for GAACGGGGAAACCCGTTC (((((((....))))))), the folding enthalpy in data set [1] was -34.2 kcal/mol. In addition, the Tm in data set [2] was 67.9 °C.

Turning to GAACGTGAAAACGTTC ((((((....)))))), the folding enthalpy in data set [1] is -34 kcal/mol. Moreover, the Tm in data set [2] amounted to 58.1 °C.

For the sequence GAACGTGGAAACACGCTC ((.((((....)))).)), the folding enthalpy in data set [1] was -18.2 kcal/mol. Moreover, the Tm in data set [2] was 44 °C.

Turning to GAACGTGGAAACACGTTC (((((((....))))))), the folding enthalpy in data set [1] is -31.6 kcal/mol. Further, the Tm in data set [2] came to 66.3 °C.

As to GAACTCGGAAACAAGTTC (((((.(....).))))), in data set [1], the folding enthalpy is -22.7 kcal/mol. Moreover, in data set [2], the Tm worked out at 34 °C.

On to GAACTCGGAAACGAATTC (((.(((....))).))), for which, in data set [1], the folding enthalpy is -27.5 kcal/mol. For the same sequence, the Tm in data set [2] is 31.7 °C.

For GAACTGCGAAAGCACTTC (((.(((....))).))), the folding enthalpy in data set [1] was -10.9 kcal/mol. For the same sequence, the Tm in data set [2] was determined as 28.4 °C.

In the case of GAACTGGGAAACTAGTTC (((((.(....).))))), the folding enthalpy in data set [1] was -37.9 kcal/mol. The Tm in data set [2] was 42.4 °C.

Take GAACTTGAAAAAGTTC ((((((....)))))): the folding enthalpy in data set [1] is -28.8 kcal/mol. For the same sequence, in data set [2], the Tm was found to be 49.7 °C.

As for GAAGAACGAAAGTTGTTC (((.(((....))).))), the folding enthalpy in data set [1] is -32.7 kcal/mol. Further, the Tm in data set [2] was 41.4 °C.

For GAAGACACGAAAGTGTTC (((..(((....)))))), the folding enthalpy in data set [1] was -10.1 kcal/mol. For the same sequence, the Tm in data set [2] turned out to be 31.9 °C.

With GAAGACCGAAAGGTATTC (((.(((....))).))), in data set [1], the folding enthalpy is -32.5 kcal/mol. For the same sequence, the Tm in data set [2] came out at 50.8 °C.

GAAGACCGAAAGGTTTC (((.(((....)))))): the folding enthalpy in data set [1] is -13.9 kcal/mol. Further, the Tm in data set [2] is 37 °C.

For GAAGACGAAAGTCTTC ((((((....)))))), the folding enthalpy in data set [1] is -37.7 kcal/mol. In addition, in data set [2], the Tm was 64.5 °C.

As for GAAGAGCGAAAGCTGTTC (((.(((....))).))), the folding enthalpy in data set [1] is -24.9 kcal/mol. The Tm in data set [2] amounted to 49.2 °C.

For GAAGAGCGAAAGCTTTC (((.(((....)))))), in data set [1], the folding enthalpy is -12.2 kcal/mol. In addition, the Tm in data set [2] is 31.1 °C.

For the sequence GAAGAGGGAAACTTCTTC (((((.(....).))))), the folding enthalpy in data set [1] was -30.1 kcal/mol. Moreover, the Tm in data set [2] is 41 °C.

For GAAGATGGAAACATCTCC (.(((((....))))).), the folding enthalpy in data set [1] is -16.3 kcal/mol. The Tm in data set [2] came to 33.4 °C.

Turning to GAAGATGGAAACATCTTC (((((((....))))))), in data set [1], the folding enthalpy was -48.6 kcal/mol. In data set [2], the Tm amounted to 53.5 °C.

GAAGCACGAAAGTGTTTC (((.(((....))).))): the folding enthalpy in data set [1] is -35.2 kcal/mol. Further, the Tm in data set [2] is 51.1 °C.

Regarding GAAGCAGGAAACTGTTTC (((.(((....))).))), the folding enthalpy in data set [1] was -26.7 kcal/mol. Moreover, in data set [2], the Tm came out at 38.8 °C.

As to GAAGCCCGAAAGGGTTTC (((.(((....))).))), in data set [1], the folding enthalpy is -34.4 kcal/mol. Also, in data set [2], the Tm was 56.2 °C.

As to GAAGCCGAAAGGCGGTTC ((((((....)))..))), the folding enthalpy in data set [1] is -9.79 kcal/mol. Moreover, the Tm in data set [2] stood at 47.1 °C.

Turning to GAAGCCGAAAGGCGTTTC ((((((....)))..))), in data set [1], the folding enthalpy is -8.82 kcal/mol. In data set [2], the Tm is 44.7 °C.

Take GAAGCCGAAAGGCTGTTC ((((((....)))..))): in data set [1], the folding enthalpy is -10.4 kcal/mol. The Tm in data set [2] was 47.4 °C.

Regarding GAAGCCGCGAAAGCGTTC (((..(((....)))))), in data set [1], the folding enthalpy is -11 kcal/mol. Also, the Tm in data set [2] turned out to be 26.3 °C.

As for GAAGCCGGAAACGGCTCC (.(((((....))))).), the folding enthalpy in data set [1] was -9.15 kcal/mol. Moreover, the Tm in data set [2] was found to be 46.8 °C.

GAAGCGGAAACGCTTC ((((((....)))))): the folding enthalpy in data set [1] is -33.6 kcal/mol. Moreover, the Tm in data set [2] was found to be 67.6 °C.

As to GAAGCTGAAAAGCTTC ((((((....)))))), the folding enthalpy in data set [1] was -31.2 kcal/mol. Further, the Tm in data set [2] worked out at 58.3 °C.

In the case of GAAGCTGGAAACAGTTTC (((.(((....))).))), in data set [1], the folding enthalpy was -27.1 kcal/mol. In addition, the Tm in data set [2] is 41.6 °C.

Turning to GAAGGAGGAAACTCCCTC ((.((((....)))).)), in data set [1], the folding enthalpy was -12.1 kcal/mol. For the same sequence, the Tm in data set [2] was 28.4 °C.

Turning to GAAGGCACGAAAGTGTTC (((..(((....)))))), in data set [1], the folding enthalpy was -9.46 kcal/mol. Also, the Tm in data set [2] stood at 24.6 °C.

For GAAGGCCGAAAGGCTTTC (((.(((....))).))), the folding enthalpy in data set [1] is -20.6 kcal/mol. The Tm in data set [2] was 54.2 °C.
